Assay results reported in ChEMBL document CHEMBL1124575, “Water-soluble third generation antitumor platinum complexes, [2,2-bis (aminomethyl)-1,3-propanediol-N,N']-[1,1-cyclobutanedicarboxylato (2-)-O,O']platinum(II) and [1,1-cyclobutanedicarboxylato(2-)-O,O'] [tetrahydro-4H-pyran-4,4-dimethanamine-N,N']platinum(II)” (J Med Chem, 1989).
One block for each substance: values may come before it. Activity calls are given as the source filed them. The rule behind the calls is not given here.

Legend:
Colon 26 [1] = assay: Antitumor activity against murine tumor cells Colon 26 in BALB / C mice administered 50 mg/Kg intraperitoneally on days 1,5, and 9 relative to tumor inoculation; type: functional, cell-based; details: Mus musculus
In short: (§1)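 Colon 26 carcinoma grown in Balb/C mice following National Cancer Institute protocols. Intraperitoneal dosing on days 1, 5 and 9 after tumor inoculation, with survival followed for 30 days. Activity is scored as % ILS over control mice, and ILS >25% is required. Toxicity is a >15% drop in ILS or body weight versus controls.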

P388 [2] = assay: Antitumor activity against murine tumor cells, P388 in BDF1 mice administered 100 mg/kg intraperitoneally on days 1,5, and 9 relative to tumor inoculation; type: functional, organism-based; design: dose 100 mg/kg; details: Mus musculus, at 100 mg/kg
In short: (§2)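 L1210, cisplatin-resistant L1210 and P388 leukemias implanted in BDF1 mice and maintained per National Cancer Institute protocols. Drug given ip on days 1, 5 and 9 after inoculation, with 30-day observation. The end point is % ILS versus controls, with >25% needed for activity. Reduction of ILS or body weight by >15% is rated toxic.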

MX1 [3] = assay: Percent tumor weight inhibition (TWI) in athymic mice at an optimal dose of 50 mg/kg in breast MX-1 cells; type: functional, organism-based; design: dose 50 mg/kg; details: Mus musculus
Mus musculus [4] = assay: Percent tumor weight inhibition (TWI) in athymic mice at an optimal dose of 50 mg/kg in […] cells; type: functional, organism-based; design: dose 50 mg/kg
L1210 [5] = assay: Antitumor activity against murine tumor cells L1210 cisplatin resistant leukemia in BDF1 mice administered mg/Kg intraperitoneally on days 1,5, and 9 relative to tumor inoculation; Inactive; type: functional; details: Mus musculus; in short: as §2
B16 [6] = assay: Antitumor activity against murine tumor cells B16 in C57BC mice administered 12.5 mg/Kg intraperitoneally on days 1-9 relative to tumor inoculation; type: functional; details: Mus musculus
In short: (§3)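 B16 melanoma in C57BC/6 mice, propagated per National Cancer Institute protocols. Drug given ip daily on days 1-9 after tumor inoculation, with observation for 60 days. Read-out is % increase in life span (ILS) over controls. ILS >25% counts as active. Treatment cutting ILS or body weight by >15% versus controls is rated toxic.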

L1210 [7] = assay: Antitumor activity against murine tumor cells L1210 in BDF1 mice administered 100 mg/kg intraperitoneally on days 1,5, and 9 relative to tumor inoculation; type: functional, organism-based; design: dose 100 mg/kg; details: Mus musculus, at 100 mg/kg; in short: as §2
L1210 [8] = assay: Antitumor activity against murine tumor cells L1210 in BDF1 mice administered 6.2 mg/kg intraperitoneally on days 1,5, and 9 relative to tumor inoculation; type: functional, organism-based; design: dose 6.2 mg/kg; details: Mus musculus, at 6.2 mg/kg; in short: as §2
Mus musculus [9] = assay: Percent tumor weight inhibition (TWI) in athymic mice at an optimal dose of 3 mg/kg in […] cells; type: functional, organism-based; design: dose 3 mg/kg
P388 [10] = assay: Antitumor activity against murine tumor cells, P388 in BDF1 mice administered 3 mg/kg intraperitoneally on days 1,5, and 9 relative to tumor inoculation; type: functional, organism-based; design: dose 3 mg/kg; details: Mus musculus, at 3 mg/kg; in short: as §2
Colon 26 [11] = assay: Antitumor activity against murine tumor cells Colon 26 in BALB / C mice administered 1 mg/Kg intraperitoneally on days 1,5, and 9 relative to tumor inoculation; type: functional; details: Mus musculus; in short: as §1
L1210 [12] = assay: Antitumor activity against murine tumor cells L1210 cisplatin resistant leukemia in BDF1 mice administered mg/Kg intraperitoneally on days 1,5, and 9 relative to tumor inoculation; In active; type: functional; details: Mus musculus; in short: as §2
MX1 [13] = assay: Percent tumor weight inhibition (TWI) in athymic mice at an optimal dose of 3 mg/kg in breast MX-1 cells; type: functional, organism-based; design: dose 3 mg/kg; details: Mus musculus
B16 [14] = assay: Antitumor activity against murine tumor cells B16 in C57BC mice administered 0.4 mg/kg intraperitoneally on days 1-9 relative to tumor inoculation; type: functional, organism-based; design: dose 0.4 mg/kg; details: Mus musculus, at 0.4 mg/kg; in short: as §3
[15] = Solubility in water; type: physicochemical; details: buffer
P388 [16] = assay: Antitumor activity against murine tumor cells, P388 in BDF1 mice administered 6.2 mg/Kg intraperitoneally on days 1,5, and 9 relative to tumor inoculation; type: functional; details: Mus musculus; in short: as §2
P388 [17] = assay: Antitumor activity against murine tumor cells, P388 in BDF1 mice administered 3.2 mg/Kg intraperitoneally on days 1,5, and 9 relative to tumor inoculation; type: functional; details: Mus musculus; in short: as §2
M5076 = assay: Antitumor activity against murine tumor cells M5076 in BDF1 mice administered 3 mg/Kg intraperitoneally on days 1,5, and 9 relative to tumor inoculation; type: functional; details: Mus musculus
B16 [18] = assay: Antitumor activity against murine tumor cells B16 in C57BC mice administered 0.2 mg/Kg intraperitoneally on days 1-9 relative to tumor inoculation; type: functional; details: Mus musculus; in short: as §3
L1210 [19] = assay: Antitumor activity against murine tumor cells L1210 in BDF1 mice administered 3.1 mg/kg intraperitoneally on days 1,5, and 9 relative to tumor inoculation; type: functional, organism-based; design: dose 3.1 mg/kg; details: Mus musculus, at 3.1 mg/kg; in short: as §2
L1210 [20] = assay: Antitumor activity against murine tumor cells L1210 in BDF1 mice administered 1.5 mg/kg intraperitoneally on days 1,5, and 9 relative to tumor inoculation; type: functional, organism-based; design: dose 1.5 mg/kg; details: Mus musculus, at 1.5 mg/kg; in short: as §2
B16 [21] = assay: Antitumor activity against murine tumor cells B16 in C57BC mice administered 6 mg/kg intraperitoneally on days 1-9 relative to tumor inoculation; type: functional, organism-based; design: dose 6 mg/kg; details: Mus musculus, at 6 mg/kg; in short: as §3
B16 [22] = assay: Antitumor activity against murine tumor cells B16 in C57BC mice administered 1.5 mg/Kg intraperitoneally on days 1-9 relative to tumor inoculation; type: functional; details: Mus musculus; in short: as §3
B16 [23] = assay: Antitumor activity against murine tumor cells B16 in C57BC mice administered 0.4 mg/Kg intraperitoneally on days 1-9 relative to tumor inoculation; type: functional; details: Mus musculus; in short: as §3
Colon 26 [24] = assay: Antitumor activity against murine tumor cells Colon 26 in BALB / C mice administered 0.8 mg/Kg intraperitoneally on days 1,5, and 9 relative to tumor inoculation; type: functional; details: Mus musculus; in short: as §1
Colon 26 [25] = assay: Antitumor activity against murine tumor cells Colon 26 in BALB / C mice administered 3.1 mg/Kg intraperitoneally on days 1,5, and 9 relative to tumor inoculation; type: functional; details: Mus musculus; in short: as §1

Substance: CARBOPLATIN
Increase (Colon 26 [1]): 85%
Increase (P388 [2]): 144%
TWI (MX1 [3]): 90%
TWI (Mus musculus [4]): 200%
Increase (L1210 [5]): inactive
Increase (B16 [6]): 43%
Increase (L1210 [7]): 35%

Substance: CISPLATIN
Increase (L1210 [8]): 96%
TWI (Mus musculus [9]): 200%
Increase (P388 [10]): 140%
Increase (Colon 26 [11]): 47%
Increase (L1210 [12]): inactive
TWI (MX1 [13]): 86%
Increase (B16 [14]): 36%

S [15]: 0.3 mg/mL
Substance: cis-Diamminedichloroplatinum (II) complex [listing 1 of 3 here]

S [15]: 1 mg/mL
Substance: cis-Diamminedichloroplatinum (II) complex [listing 2 of 3 here]

Substance: cis-Diamminedichloroplatinum (II) complex [listing 3 of 3 here]
Increase (P388 [16]): 136%
Increase (L1210 [8]): 50%
Increase (P388 [17]): 173%
Increase (M5076): 128%
Increase (B16 [18]): 43%
Increase (L1210 [19]): 39%
Increase (L1210 [20]): 38%
Increase (B16 [21]): 53%
Increase (B16 [22]): 36%
Increase (B16 [23]): 43%
Increase (Colon 26 [24]): 39%
Increase (Colon 26 [25]): 59%
